Columns and labels:
[1] = molecular target: T1, N-lysine methyltransferase KMT5A (Homo sapiens, UniProt Q9NQR1)
T1 sequence (Q9NQR1 whole entry): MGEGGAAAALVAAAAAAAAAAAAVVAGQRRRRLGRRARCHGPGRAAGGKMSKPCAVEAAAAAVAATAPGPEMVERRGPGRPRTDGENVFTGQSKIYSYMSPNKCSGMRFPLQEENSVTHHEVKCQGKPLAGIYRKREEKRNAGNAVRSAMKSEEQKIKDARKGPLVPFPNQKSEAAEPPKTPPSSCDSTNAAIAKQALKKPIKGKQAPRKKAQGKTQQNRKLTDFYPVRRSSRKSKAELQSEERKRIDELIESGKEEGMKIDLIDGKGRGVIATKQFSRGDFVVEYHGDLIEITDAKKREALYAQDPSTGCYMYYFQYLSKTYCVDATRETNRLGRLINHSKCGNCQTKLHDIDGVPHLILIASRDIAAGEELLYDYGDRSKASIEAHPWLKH

[2] = molecular target: T1, N-lysine methyltransferase KMT5A; remark: listed apart in the source
[3] = molecular target: T2, Histone-lysine N-methyltransferase EHMT2 (Homo sapiens, UniProt Q96KQ7); experiment: Inhibition of G9a (unknown origin) assessed as incorporation of tritium-labeled methyl group to lysine or arginine residues of peptide substrate by radioactive assay
T2 sequence (Q96KQ7 whole entry): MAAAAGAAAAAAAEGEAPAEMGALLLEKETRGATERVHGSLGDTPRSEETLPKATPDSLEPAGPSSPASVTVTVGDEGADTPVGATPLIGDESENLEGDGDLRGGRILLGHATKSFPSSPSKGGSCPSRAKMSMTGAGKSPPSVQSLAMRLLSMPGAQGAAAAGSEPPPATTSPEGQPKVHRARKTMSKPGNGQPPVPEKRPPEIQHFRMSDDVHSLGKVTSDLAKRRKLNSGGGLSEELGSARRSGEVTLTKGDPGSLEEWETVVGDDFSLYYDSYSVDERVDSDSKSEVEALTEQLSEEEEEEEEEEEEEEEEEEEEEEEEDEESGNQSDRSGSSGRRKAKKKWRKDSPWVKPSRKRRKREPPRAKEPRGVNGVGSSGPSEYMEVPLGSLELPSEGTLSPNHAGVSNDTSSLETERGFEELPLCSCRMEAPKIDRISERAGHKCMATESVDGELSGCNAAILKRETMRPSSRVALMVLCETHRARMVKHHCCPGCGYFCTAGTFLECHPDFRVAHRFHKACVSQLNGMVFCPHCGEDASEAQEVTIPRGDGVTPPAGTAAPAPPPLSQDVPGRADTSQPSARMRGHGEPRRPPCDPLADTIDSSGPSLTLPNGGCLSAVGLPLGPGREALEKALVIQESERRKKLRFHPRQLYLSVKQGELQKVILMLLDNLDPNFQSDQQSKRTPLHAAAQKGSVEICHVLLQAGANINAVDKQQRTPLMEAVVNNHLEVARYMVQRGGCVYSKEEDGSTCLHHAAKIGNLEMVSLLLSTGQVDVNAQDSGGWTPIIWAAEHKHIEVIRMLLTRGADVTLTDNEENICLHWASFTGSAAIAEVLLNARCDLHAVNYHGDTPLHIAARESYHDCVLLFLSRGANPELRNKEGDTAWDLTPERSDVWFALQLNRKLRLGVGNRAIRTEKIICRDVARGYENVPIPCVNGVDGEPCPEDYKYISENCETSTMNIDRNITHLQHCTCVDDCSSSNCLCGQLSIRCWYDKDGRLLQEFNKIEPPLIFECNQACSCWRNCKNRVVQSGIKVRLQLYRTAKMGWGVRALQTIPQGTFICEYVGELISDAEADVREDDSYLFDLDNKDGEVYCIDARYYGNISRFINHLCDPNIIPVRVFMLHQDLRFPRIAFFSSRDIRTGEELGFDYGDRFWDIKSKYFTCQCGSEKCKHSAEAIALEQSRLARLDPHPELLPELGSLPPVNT
How it was run: (§1)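 Enzymes (PRMT5 as PRMT5-MEP50 complex, MLL1 as MLL1 complex) in 20 μL reactions with 3H-SAM and substrates near each enzyme's Km; compound at 100 nM to 100 μM. Stopped with 7.5 M guanidine HCl, diluted in 20 mM Tris pH 8.0, incubated 1 h on streptavidin FlashPlate, read as CPM. No-compound CPM was 100% activity; no-enzyme CPM was 0% background.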

[4] = molecular target: Histone-lysine N-methyltransferase SETDB1 (Homo sapiens, UniProt Q15047); experiment: Inhibition of SETDB1 (unknown origin) assessed as incorporation of tritium-labeled methyl group to lysine or arginine residues of peptide substrate by radioactive assay
How it was run: as §1

[5] = molecular target: T3, Histone-lysine N-methyltransferase EHMT1 (Homo sapiens, UniProt Q9H9B1); experiment: Inhibition of GLP (unknown origin) assessed as incorporation of tritium-labeled methyl group to lysine or arginine residues of peptide substrate by radioactive assay
T3 sequence (Q9H9B1 whole entry): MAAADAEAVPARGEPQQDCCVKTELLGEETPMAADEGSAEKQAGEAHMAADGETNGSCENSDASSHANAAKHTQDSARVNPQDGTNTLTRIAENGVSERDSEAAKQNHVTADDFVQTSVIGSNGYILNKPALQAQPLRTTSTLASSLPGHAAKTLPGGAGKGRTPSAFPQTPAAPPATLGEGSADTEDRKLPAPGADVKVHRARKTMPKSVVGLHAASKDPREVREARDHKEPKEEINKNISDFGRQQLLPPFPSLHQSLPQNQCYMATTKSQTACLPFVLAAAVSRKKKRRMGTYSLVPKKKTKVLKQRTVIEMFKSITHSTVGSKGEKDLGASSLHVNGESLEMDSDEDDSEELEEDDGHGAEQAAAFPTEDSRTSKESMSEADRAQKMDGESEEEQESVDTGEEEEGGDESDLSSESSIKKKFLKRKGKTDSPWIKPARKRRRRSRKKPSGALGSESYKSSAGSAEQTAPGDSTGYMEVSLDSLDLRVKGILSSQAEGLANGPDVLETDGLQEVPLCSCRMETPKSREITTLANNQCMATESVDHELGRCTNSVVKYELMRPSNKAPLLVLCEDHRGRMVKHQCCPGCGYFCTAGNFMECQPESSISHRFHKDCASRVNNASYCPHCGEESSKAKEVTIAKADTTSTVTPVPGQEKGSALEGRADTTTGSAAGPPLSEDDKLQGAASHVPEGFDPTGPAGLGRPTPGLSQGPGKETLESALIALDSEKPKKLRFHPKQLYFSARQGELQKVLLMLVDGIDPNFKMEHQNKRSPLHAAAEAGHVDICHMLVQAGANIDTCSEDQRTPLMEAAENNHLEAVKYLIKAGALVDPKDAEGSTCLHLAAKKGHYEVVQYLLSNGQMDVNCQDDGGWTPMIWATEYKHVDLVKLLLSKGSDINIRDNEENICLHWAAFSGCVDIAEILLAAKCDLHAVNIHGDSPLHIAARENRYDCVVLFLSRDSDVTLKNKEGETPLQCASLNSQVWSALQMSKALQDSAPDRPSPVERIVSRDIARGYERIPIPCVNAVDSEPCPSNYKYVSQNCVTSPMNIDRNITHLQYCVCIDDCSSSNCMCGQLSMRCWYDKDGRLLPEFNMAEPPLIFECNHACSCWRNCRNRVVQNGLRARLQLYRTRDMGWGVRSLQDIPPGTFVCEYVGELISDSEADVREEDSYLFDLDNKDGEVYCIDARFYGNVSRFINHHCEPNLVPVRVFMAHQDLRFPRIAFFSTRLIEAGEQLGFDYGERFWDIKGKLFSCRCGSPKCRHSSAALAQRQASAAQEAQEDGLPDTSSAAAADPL
How it was run: as §1

[6] = molecular target: Histone-lysine N-methyltransferase SUV39H2 (Homo sapiens, UniProt Q9H5I1); experiment: Inhibition of SUV39H2 (unknown origin) assessed as incorporation of tritium-labeled methyl group to lysine or arginine residues of peptide substrate by radioactive assay
How it was run: as §1

[7] = molecular target: T4, Histone-lysine N-methyltransferase SETD7 (Homo sapiens, UniProt Q8WTS6); experiment: Inhibition of SETD7 (unknown origin) assessed as incorporation of tritium-labeled methyl group to lysine or arginine residues of peptide substrate by radioactive assay
T4 sequence (Q8WTS6 whole entry): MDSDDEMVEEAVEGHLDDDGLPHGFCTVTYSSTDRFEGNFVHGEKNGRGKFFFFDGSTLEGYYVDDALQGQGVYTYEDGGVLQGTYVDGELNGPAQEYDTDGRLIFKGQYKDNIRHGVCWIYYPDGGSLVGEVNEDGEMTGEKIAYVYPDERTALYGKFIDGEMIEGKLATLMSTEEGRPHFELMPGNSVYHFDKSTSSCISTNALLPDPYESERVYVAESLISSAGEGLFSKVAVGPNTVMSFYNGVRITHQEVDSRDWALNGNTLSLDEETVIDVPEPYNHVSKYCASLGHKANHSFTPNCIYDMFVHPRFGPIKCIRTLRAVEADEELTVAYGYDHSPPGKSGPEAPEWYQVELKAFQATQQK
How it was run: as §1

[8] = molecular target: Protein arginine N-methyltransferase 3 (Homo sapiens, UniProt O60678); experiment: Inhibition of PRMT3 (unknown origin) assessed as incorporation of tritium-labeled methyl group to lysine or arginine residues of peptide substrate by radioactive assay
How it was run: as §1

[9] = molecular target: Protein arginine N-methyltransferase 5 (Homo sapiens, UniProt O14744); experiment: Inhibition of PRMT5 (unknown origin) assessed as incorporation of tritium-labeled methyl group to lysine or arginine residues of peptide substrate by radioactive assay
How it was run: as §1

[10] = molecular target: Protein arginine N-methyltransferase 1 (Homo sapiens, UniProt Q99873); experiment: Inhibition of PRMT1 (unknown origin) assessed as incorporation of tritium-labeled methyl group to lysine or arginine residues of peptide substrate by radioactive assay
How it was run: as §1

[11] = molecular target: Histone-lysine N-methyltransferase KMT5B (Homo sapiens, UniProt Q4FZB7); experiment: Inhibition of SUV420H1 (unknown origin) assessed as incorporation of tritium-labeled methyl group to lysine or arginine residues of peptide substrate by radioactive assay
How it was run: as §1

[12] = molecular target: Histone-lysine N-methyltransferase KMT5C (Homo sapiens, UniProt Q86Y97); experiment: Inhibition of SUV420H2 (unknown origin) assessed as incorporation of tritium-labeled methyl group to lysine or arginine residues of peptide substrate by radioactive assay
How it was run: as §1

[13] = molecular target: N-lysine methyltransferase SMYD2 (Homo sapiens, UniProt Q9NRG4); experiment: Inhibition of SMYD2 (unknown origin) assessed as incorporation of tritium-labeled methyl group to lysine or arginine residues of peptide substrate by radioactive assay
How it was run: as §1

[14] = molecular target: DNA (cytosine-5)-methyltransferase 1 (Homo sapiens, UniProt P26358); experiment: Inhibition of DNMT1 (unknown origin) assessed as using dsDNA substrate by radioactive assay
[15] = molecular target: Histone-lysine N-methyltransferase 2A (Homo sapiens, UniProt Q03164); experiment: Inhibition of MLL1 (unknown origin) assessed as incorporation of tritium-labeled methyl group to lysine or arginine residues of peptide substrate by radioactive assay
How it was run: as §1

[16] = molecular target: Histone-lysine N-methyltransferase, H3 lysine-79 specific (Homo sapiens, UniProt Q8TEK3); experiment: Inhibition of DOT1L (unknown origin) by filter-based assay
How it was run: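 Filter-format tritium assay: 20 μL reaction with 3H-SAM and substrates near Km, compound at 100 nM to 100 μM, incubated 1 h at room temperature. Precipitated with 10% TCA on filter plates, washed twice with 10% TCA and once with ethanol, scintillant added, CPM counted. No-compound CPM was 100% activity; no-enzyme CPM was 0%.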

Sequence of Protein arginine N-methyltransferase 3 (O60678 whole entry): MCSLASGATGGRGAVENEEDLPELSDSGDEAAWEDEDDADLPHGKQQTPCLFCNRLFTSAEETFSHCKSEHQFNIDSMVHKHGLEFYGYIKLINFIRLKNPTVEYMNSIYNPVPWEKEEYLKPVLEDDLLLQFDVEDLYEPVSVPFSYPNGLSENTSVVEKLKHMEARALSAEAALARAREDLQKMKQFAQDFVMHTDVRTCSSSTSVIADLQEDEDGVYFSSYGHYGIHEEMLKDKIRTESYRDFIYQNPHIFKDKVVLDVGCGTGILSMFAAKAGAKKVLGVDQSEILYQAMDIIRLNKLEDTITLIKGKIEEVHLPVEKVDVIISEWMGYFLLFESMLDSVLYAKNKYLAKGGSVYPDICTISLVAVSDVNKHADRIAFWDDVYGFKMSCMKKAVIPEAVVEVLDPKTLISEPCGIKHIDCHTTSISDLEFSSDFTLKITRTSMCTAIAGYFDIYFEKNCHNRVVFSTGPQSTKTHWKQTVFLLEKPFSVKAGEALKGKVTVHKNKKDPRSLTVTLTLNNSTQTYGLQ
Sequence of Histone-lysine N-methyltransferase, H3 lysine-79 specific (Q8TEK3 whole entry): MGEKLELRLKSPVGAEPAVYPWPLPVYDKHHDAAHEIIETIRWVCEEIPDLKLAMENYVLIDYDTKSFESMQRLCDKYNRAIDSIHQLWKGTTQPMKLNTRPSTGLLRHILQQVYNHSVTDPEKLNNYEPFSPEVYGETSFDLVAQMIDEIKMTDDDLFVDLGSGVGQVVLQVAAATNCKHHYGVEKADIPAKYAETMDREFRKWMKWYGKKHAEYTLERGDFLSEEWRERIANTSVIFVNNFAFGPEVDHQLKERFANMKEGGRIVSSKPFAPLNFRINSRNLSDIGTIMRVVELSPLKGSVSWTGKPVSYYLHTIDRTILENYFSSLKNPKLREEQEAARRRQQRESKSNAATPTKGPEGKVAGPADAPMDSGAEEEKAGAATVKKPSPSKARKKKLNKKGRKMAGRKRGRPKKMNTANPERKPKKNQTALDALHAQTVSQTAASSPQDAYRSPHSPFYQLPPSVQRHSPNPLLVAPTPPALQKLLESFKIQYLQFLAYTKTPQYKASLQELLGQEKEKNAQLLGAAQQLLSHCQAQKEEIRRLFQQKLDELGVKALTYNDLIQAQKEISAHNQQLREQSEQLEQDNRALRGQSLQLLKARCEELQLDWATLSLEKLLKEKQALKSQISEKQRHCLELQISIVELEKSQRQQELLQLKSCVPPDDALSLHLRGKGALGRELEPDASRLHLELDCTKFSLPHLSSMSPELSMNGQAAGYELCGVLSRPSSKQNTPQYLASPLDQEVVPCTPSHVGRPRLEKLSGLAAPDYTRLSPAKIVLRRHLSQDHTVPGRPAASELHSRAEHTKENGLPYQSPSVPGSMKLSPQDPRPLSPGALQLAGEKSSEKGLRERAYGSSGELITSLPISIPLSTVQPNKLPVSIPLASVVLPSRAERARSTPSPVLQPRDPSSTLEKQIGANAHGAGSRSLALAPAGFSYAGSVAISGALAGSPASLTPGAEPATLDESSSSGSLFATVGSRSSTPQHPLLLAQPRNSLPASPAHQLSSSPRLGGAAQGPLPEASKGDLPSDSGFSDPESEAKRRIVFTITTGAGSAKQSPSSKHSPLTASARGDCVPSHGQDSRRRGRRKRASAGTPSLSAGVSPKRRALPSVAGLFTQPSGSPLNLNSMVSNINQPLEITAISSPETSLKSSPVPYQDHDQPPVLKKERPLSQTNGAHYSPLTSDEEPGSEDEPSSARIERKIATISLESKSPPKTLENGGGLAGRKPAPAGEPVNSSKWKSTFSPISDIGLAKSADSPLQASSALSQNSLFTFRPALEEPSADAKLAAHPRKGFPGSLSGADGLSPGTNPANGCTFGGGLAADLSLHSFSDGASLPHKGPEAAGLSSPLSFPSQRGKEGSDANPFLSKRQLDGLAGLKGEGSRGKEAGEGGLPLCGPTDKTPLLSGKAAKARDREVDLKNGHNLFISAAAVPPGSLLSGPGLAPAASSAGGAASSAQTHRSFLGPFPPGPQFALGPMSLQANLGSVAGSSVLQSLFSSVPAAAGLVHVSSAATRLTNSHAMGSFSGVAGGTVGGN
Sequence of Protein arginine N-methyltransferase 5 (O14744 whole entry): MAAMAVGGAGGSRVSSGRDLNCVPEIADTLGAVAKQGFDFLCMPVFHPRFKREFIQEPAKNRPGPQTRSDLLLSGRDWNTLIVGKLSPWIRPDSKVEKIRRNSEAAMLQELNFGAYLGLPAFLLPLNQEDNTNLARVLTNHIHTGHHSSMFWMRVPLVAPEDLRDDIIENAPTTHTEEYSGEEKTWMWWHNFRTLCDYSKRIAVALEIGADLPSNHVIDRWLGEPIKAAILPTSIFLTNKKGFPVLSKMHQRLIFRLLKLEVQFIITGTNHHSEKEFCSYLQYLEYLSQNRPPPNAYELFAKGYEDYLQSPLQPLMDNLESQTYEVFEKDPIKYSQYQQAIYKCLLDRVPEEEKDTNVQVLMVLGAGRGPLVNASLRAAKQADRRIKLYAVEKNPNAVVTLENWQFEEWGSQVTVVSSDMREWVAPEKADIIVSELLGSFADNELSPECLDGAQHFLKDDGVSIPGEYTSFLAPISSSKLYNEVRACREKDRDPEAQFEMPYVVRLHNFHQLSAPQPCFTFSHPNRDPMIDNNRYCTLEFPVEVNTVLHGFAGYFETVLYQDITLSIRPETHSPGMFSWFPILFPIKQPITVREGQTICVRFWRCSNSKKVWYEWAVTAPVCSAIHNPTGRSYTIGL
Sequence of Protein arginine N-methyltransferase 1 (Q99873 whole entry): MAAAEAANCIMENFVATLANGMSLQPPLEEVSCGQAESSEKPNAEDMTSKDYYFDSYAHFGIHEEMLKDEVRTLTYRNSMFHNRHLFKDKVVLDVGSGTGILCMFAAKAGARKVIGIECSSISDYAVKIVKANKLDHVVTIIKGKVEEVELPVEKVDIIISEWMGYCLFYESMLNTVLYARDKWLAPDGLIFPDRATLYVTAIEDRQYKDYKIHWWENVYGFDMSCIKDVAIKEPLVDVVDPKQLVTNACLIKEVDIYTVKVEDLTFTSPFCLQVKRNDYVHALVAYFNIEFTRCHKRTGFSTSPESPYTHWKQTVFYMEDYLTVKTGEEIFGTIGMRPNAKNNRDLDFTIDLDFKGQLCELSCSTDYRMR
Sequence of DNA (cytosine-5)-methyltransferase 1 (P26358 whole entry): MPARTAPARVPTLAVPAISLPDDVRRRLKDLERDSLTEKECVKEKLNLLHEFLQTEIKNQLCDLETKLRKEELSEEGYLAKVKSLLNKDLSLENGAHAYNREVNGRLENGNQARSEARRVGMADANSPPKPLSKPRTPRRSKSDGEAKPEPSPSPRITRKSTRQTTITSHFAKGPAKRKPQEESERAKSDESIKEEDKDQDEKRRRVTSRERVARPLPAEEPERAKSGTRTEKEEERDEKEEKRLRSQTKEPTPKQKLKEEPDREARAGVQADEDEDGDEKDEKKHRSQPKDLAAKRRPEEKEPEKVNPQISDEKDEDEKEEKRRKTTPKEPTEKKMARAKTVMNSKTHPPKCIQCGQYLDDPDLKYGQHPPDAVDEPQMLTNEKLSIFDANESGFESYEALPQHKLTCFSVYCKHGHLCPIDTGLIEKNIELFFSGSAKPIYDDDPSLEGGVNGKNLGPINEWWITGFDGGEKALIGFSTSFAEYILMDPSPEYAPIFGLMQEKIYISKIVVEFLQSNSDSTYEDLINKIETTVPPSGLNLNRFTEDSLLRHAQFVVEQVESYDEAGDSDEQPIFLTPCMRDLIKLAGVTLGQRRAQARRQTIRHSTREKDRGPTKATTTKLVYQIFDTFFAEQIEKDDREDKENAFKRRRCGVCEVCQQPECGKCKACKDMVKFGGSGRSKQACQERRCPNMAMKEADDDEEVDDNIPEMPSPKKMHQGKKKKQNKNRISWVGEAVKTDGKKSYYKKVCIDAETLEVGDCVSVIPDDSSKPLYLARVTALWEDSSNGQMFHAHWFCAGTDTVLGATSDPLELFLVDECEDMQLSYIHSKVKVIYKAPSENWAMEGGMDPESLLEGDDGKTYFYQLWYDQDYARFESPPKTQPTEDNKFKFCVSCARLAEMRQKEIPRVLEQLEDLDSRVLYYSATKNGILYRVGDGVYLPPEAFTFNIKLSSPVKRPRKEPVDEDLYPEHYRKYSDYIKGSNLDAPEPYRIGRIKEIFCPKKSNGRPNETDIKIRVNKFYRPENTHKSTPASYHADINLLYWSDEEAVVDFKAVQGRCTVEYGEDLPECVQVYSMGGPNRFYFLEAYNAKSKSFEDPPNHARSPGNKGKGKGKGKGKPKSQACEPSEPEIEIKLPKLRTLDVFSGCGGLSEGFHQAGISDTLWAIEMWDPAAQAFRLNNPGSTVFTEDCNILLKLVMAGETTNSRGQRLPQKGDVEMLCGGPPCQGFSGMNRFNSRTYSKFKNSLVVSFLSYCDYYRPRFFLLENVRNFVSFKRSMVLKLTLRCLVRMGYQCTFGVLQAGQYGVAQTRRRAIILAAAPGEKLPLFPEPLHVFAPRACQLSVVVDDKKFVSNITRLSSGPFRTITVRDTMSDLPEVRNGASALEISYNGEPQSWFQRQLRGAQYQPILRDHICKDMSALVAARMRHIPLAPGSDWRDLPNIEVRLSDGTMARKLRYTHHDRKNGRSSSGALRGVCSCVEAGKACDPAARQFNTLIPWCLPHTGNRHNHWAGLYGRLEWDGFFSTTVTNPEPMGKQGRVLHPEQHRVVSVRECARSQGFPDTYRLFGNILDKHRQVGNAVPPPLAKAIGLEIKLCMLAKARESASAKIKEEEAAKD
Sequence of Histone-lysine N-methyltransferase SUV39H2 (Q9H5I1 whole entry): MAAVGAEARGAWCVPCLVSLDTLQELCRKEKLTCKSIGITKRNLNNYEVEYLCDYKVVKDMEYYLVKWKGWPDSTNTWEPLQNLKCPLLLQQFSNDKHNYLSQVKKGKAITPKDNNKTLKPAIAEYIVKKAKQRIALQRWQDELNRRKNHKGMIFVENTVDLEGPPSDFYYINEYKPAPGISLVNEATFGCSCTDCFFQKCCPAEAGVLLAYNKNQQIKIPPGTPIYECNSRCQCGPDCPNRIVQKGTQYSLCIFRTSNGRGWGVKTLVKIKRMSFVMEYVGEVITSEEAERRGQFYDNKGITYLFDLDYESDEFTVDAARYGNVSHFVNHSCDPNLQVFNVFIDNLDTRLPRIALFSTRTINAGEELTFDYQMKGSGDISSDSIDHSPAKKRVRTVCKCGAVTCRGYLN

Q: Which results are given for `COc1cc2nc(N3CCCC3)nc(N(C)CCCCCN3CCCC3)c2cc1OC`?
A: IC50 [1]: > 250 µM; IC50 [2]: Not Active

Q: `COc1cc2nc(NC3CCCC3)nc(NCCCCCN3CCCC3)c2cc1OC` was tested. Which IC50 [1] did it give?
A: > 250 µM

Q: For `COc1cc2nc(NC3CCCCC3)nc(NCCCCCN3CCCC3)c2cc1OC`, which IC50 [1] is on record?
A: > 250 µM

Q: `COc1cc2nc(N3CCCC3)nc(NCCCCCN3CCCC3)c2cc1OC` was tested. Which IC50 [3] did it give?
A: > 100 µM

Q: And the IC50 [4]?
A: > 100 µM

Q: What about the IC50 [5] of the same compound?
A: > 100 µM

Q: And the IC50 [6]?
A: > 100 µM

Q: And the IC50 [7]?
A: > 100 µM

Q: And the IC50 [8]?
A: > 100 µM

Q: What about the IC50 [9] of the same compound?
A: > 100 µM

Q: And the IC50 [10]?
A: > 100 µM

Q: And the IC50 [11]?
A: > 100 µM

Q: What about the IC50 [12] of the same compound?
A: > 100 µM

Q: And the IC50 [13]?
A: > 100 µM

Q: What about the IC50 [14] of the same compound?
A: > 100 µM

Q: And the IC50 [15]?
A: > 100 µM

Q: And the IC50 [16]?
A: > 100 µM

From ChEMBL document CHEMBL3351294, “Discovery of a selective, substrate-competitive inhibitor of the lysine methyltransferase SETD8” (J Med Chem, 2014)
